Reference: ChEMBL document CHEMBL4130635, “2,4-Diaminoquinazolines as Dual Toll-like Receptor (TLR) 7/8 Modulators for the Treatment of Hepatitis B Virus” (J Med Chem, 2018)
Activity calls are given as the source filed them. The calls are words filed in the database; no cut-off is given here.

Experiments:
[1] = Cytotoxicity against HEK293 cells assessed as reduction in cell viability after 6 hrs by ATP lite assay; type: cell-based; conditions: human
[2] = Permeability of the compound in porcine LLC-PK1 cells expressing MDR1 at 1 uM by LC-MS/MS analysis; type: ADME, cell-based, Sus scrofa; conditions: pig, llc-pk1, 1 µM
[3] = Intrinsic clearance in rat liver microsomes assessed per mg protein at 1 uM up to 60 mins; type: ADME, microsome; conditions: read-out: CLH
[4] = Stability in mouse hepatocytes assessed compound turnover at 1 uM after 60 mins; type: ADME, cell-based, Hepatocyte; conditions: read-out: Drug metabolism
[5] = Stability in cynomolgus monkey hepatocytes assessed compound turnover at 1 uM after 60 mins; type: ADME, cell-based, Macaca fascicularis, Hepatocyte; conditions: read-out: Drug metabolism
[6] = Protein binding in rat plasma fraction at 5 uM after 4.5 hrs LC-MS/MS-based rapid equilibrium dialysis method; type: ADME, cell-free; conditions: read-out: PPB (converted)
[7] = Protein binding in human plasma fraction at 5 uM after 4.5 hrs LC-MS/MS-based rapid equilibrium dialysis method; type: ADME, cell-free; conditions: read-out: PPB (converted)
[8] = AUC in Sprague-Dawley rat at 10 mg/kg, po; type: ADME, organism-based; conditions: in vivo
Procedure, shortened: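 Male Sprague-Dawley rats were given 10 mg/kg orally as a solution. Compound was sampled from the portal vein, the systemic circulation and the liver.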

[9] = Cmax in C57BL/6J mouse liver at 10 mg/kg, po by LC-MS analysis; type: ADME, organism-based; set-up: dose 10 mg/kg, route oral
Procedure, shortened: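 Healthy C57BL/6 mice, groups of 15, given a single oral dose (0.3, 1, 3, 10 or 30 mg/kg) in 20% HP-β-CD. Blood drawn at 0.5 h. Three mice per group sacrificed at 0.5, 1, 2, 4 or 7 h, and compound in plasma and liver measured by LC−MS. Values rounded to whole numbers.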

[10] = AUC (0 to last) in C57BL/6J mouse plasma at 10 mg/kg, po by LC-MS analysis; type: ADME, organism-based; set-up: dose 10 mg/kg, route oral, time 0 - last
Procedure, shortened: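 Healthy C57BL/6 mice were dosed once by mouth at 0.3, 1, 3, 10 or 30 mg/kg in 20% HP-β-CD, in groups of 15 per dose. Three mice per group were sacrificed at 0.5, 1, 2, 4 or 7 h, and plasma and liver compound levels were measured by LC–MS. Values were rounded to whole numbers.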

[11] = test system: Plasma; assay: Induction of IFNalpha levels in C57BL/6J mouse plasma at 10 mg/kg, po by ELISA; type: functional
[12] = test system: Liver; assay: Upregulation of IP-10 mRNA expression levels in C57BL/6J mouse liver at 1 mg/kg, po by RT-qPCR analysis (reference value: 1); type: functional
[13] = test system: Plasma; assay: Effect on cytokine profile in C57BL/6J mouse plasma assessed as IFNgamma levels at 1 mg/kg, po by multiplex assay; type: functional, organism-based
Procedure, shortened: (§1)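 Single oral gavage in 20% HP-β-CD to healthy C57BL/6 mice, groups of 15 at 0.3, 1, 3, 10 or 30 mg/kg. Three mice per group sacrificed at 0.5, 1, 2, 4 or 7 h. Plasma and liver cytokines by multiplex, maximum level reported, rounded to nearest multiple of 5.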

[14] = test system: Plasma; assay: Effect on cytokine profile in C57BL/6J mouse plasma assessed as IFNgamma levels at 30 mg/kg, po by multiplex assay; type: functional; procedure, shortened: as §1
[15] = test system: Plasma; assay: Proinflammatory activity in C57BL/6J mouse plasma assessed as IL-6 levels at 1 mg/kg, po by multiplex assay (reference value: 505 pg/ml); type: functional
[16] = AUC (0 to last) in cynomolgus monkey plasma at 30 mg/kg, po by LC-MS analysis; type: ADME, organism-based, Macaca fascicularis; set-up: dose 30 mg/kg, route oral, time 0 - last
Procedure, shortened: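 Healthy cynomolgus monkeys received single oral doses of 1, 3, 9 and 30 mg/kg, with a 2-week wash-out between doses. Systemic compound concentrations were measured by LC–MS at 0.25, 0.5, 1, 2, 4, 8 and 24 h postdose.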

[17] = test system: Cynomolgus monkey; assay: Induction of IFNalpha levels in cynomolgus monkey plasma at 1 mg/kg, po after 24 hrs by ELISA; type: functional, Macaca fascicularis
Procedure, shortened: (§2)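 Healthy cynomolgus monkeys given single oral doses of 1, 3, 9 and 30 mg/kg, with a 2-week wash-out planned between doses. Systemic cytokine levels in plasma were sampled at 0.5, 1, 2, 4, 9 and 24 h postdose.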

[18] = test system: Cynomolgus monkey; assay: Induction of IFNalpha levels in cynomolgus monkey plasma at 3 mg/kg, po after 24 hrs by ELISA; type: functional, Macaca fascicularis; procedure, shortened: as §2
[19] = test system: Cynomolgus monkey; assay: Proinflammatory activity in cynomolgus monkey plasma assessed as IL-8 levels at 3 mg/kg, po after 24 hrs by Luminex assay (reference value: 430 pg/ml); type: functional, Macaca fascicularis
[20] = test system: Cynomolgus monkey; assay: Activation of monocytes in cynomolgus monkey plasma assessed as upregulation of MCP1 levels at 9 mg/kg, po after 24 hrs by Luminex assay (reference value: 385 pg/ml); type: functional, Macaca fascicularis
[21] = test system: Cynomolgus monkey; assay: Activation of monocytes in cynomolgus monkey plasma assessed as upregulation of MIP1 levels at 30 mg/kg, po after 24 hrs by Luminex assay (reference value: 37 pg/ml); type: functional, Macaca fascicularis
[22] = test system: Cynomolgus monkey; assay: Induction of G-CSF in cynomolgus monkey plasma at 9 mg/kg, po after 24 hrs by Luminex assay (reference value: 85 pg/ml); type: functional, Macaca fascicularis; procedure, shortened: as §2
[23] = test system: Cynomolgus monkey; assay: Induction of ISG response in cynomolgus monkey plasma assessed as upregulation of Isg15 mRNA expression at 30 mg/kg, po after 24 hrs by Fluidigm RT-qPCR analysis (reference value: 1); type: functional, Macaca fascicularis
Procedure, shortened: (§3)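 Cynomolgus monkeys, single oral doses of 1, 3, 9 and 30 mg/kg with a planned 2-week wash-out between doses. Systemic ISG (ISG15, Mx1, OAS1) mRNA was measured by Fluidigm RT-qPCR at 1, 2, 4, 8 and 24 h postdose.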

[24] = test system: Cynomolgus monkey; assay: Induction of ISG response in cynomolgus monkey plasma assessed as upregulation of Mx1 mRNA expression at 1 mg/kg, po after 24 hrs by Fluidigm RT-qPCR analysis (reference value: 1); type: functional, Macaca fascicularis; procedure, shortened: as §3
[25] = molecular target: T1, TLR7 and TLR8 (Homo sapiens) (UniProt Q9NYK1+Q9NR97); assay: Agonist activity at TLR7/8 in human PBMCs co-cultured with primary human hepatocytes infected with HBV genotype C for 12 days assessed as increase in IFNalpha2 levels up to 5 uM measured after 42 days
[26] = molecular target: T1, TLR7 and TLR8 (Homo sapiens); assay: Agonist activity at TLR7/8 in human PBMCs co-cultured with primary human hepatocytes infected with HBV genotype C for 12 days assessed as increase in IL-12p70 levels up to 5 uM measured after 42 days
[27] = molecular target: T1, TLR7 and TLR8 (Homo sapiens); assay: Agonist activity at TLR7/8 in human PBMCs co-cultured with primary human hepatocytes infected with HBV genotype C for 12 days assessed as increase in GROalpha levels up to 5 uM measured after 42 days
[28] = test system: Toll-like receptor 7/8 (Homo sapiens); assay: Agonist activity at TLR7/8 in human PBMCs assessed as decrease in HBeAg levels in human hepatocytes infected with HBV genotype C for 12 days followed by exposure to conditioned supernatant from up to 5 uM compound treated PBMCs measured after 42 days
[29] = test system: Toll-like receptor 7/8 (Homo sapiens); assay: Agonist activity at TLR7/8 in human PBMCs assessed as decrease in intracellular HBV-rcDNA levels in human hepatocytes infected with HBV genotype C for 12 days followed by exposure to conditioned supernatant from up to 5 uM compound treated PBMCs measured after 42 days

## CCC[C@@H](CCO)Nc1nc(N)nc2c(F)cccc12
[1]
  CC50 at 6 h: > 24 µM
[2]
  permeability: Permeable
[3]
  microsomal CLint at 1 µM: 24 µL/min/mg
[4]
  metabolised at 1 h, 1 µM: 99%
[5]
  metabolised at 1 h, 1 µM: 98%
[6]
  fraction unbound at 4.5 h, 5 µM: 0.47
[7]
  fraction unbound at 4.5 h, 5 µM: 0.34
[8]
  AUC: 49 ng·h/mL
[9]
  Cmax: 1420 ng/g
[10]
  AUC(0-t): 141 ng·h/mL
[11]
  Activity: >3200 pg/mL
[12]
  fold change (FC): 775
[13]
  Activity: Below limit of detection
[14]
  Activity: 1010 pg/mL
[15]
  Activity: 1150 pg/mL
[16]
  AUC(0-t): 5200 ng·h/mL
[17]
  Activity: 3465 pg/mL
[18]
  Activity: >51200 pg/mL
[19]
  Activity: 1505 pg/mL
[20]
  Activity: 8890 pg/mL
[21]
  Activity: 560 pg/mL
[22]
  Activity: 825 pg/mL
[23]
  fold change (FC): 285
[24]
  fold change (FC): 40
[25]
  Activity: Active
[26]
  Activity: Active
[27]
  Activity: Active
[28]
  Activity: Dose-dependent effect
[29]
  Activity: Active
